Measurements taken from ChEMBL document CHEMBL2346534, “Design, synthesis and in vitro anti-proliferative activity of 4,6-quinazolinediamines as potent EGFR-TK inhibitors” (Eur J Med Chem, 2013).

Tests used:
Assay type in all cases: functional
CAKI-1 = test: Cytotoxicity against human Caki1 cells after 48 hrs by SRB assay; settings: CAKI-1, 48 h
Summary of the method: (§1)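 NCI 60-panel five-dose screen. Cells in RPMI 1640 with 5% FBS and 2 mM L-glutamine, plated at 5000–40,000 cells/well by doubling time, preincubated 24 h at 37 °C/5% CO2. Drug from DMSO stock added at 0.01, 0.1, 1, 10 and 100 µM, then 48 h. TCA fixation, SRB stain, absorbance at 515 nm, time-zero plates included. GI50 = 50% reduction in net protein increase versus control.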

SK-OV-3 = test: Cytotoxicity against human SKOV3 cells after 48 hrs by SRB assay; settings: SK-OV-3, 48 h
Summary of the method: (§2)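 NCI 60-panel five-dose screen. Cells in RPMI 1640 with 5% FBS and 2 mM L-glutamine are plated at 5000–40,000 cells/well by doubling time and preincubated 24 h at 37 °C in 5% CO2. Drug in DMSO is tested at 0.01, 0.1, 1, 10 and 100 μM for 48 h. Cells are TCA-fixed, stained with SRB and read at 515 nm. GI50 is the concentration giving 50% reduction in net protein increase relative to time-zero and control plates.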

Malme-3M = test: Cytotoxicity against human MALME-3M cells after 48 hrs by SRB assay; summary of the method: as §1
T47D = test: Cytotoxicity against human T47D cells after 48 hrs by SRB assay
Summary of the method: (§3)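 NCI 60 five-dose screen. Cells in RPMI 1640 with 5% FBS and 2 mM L-glutamine, plated at 5000–40,000 cells/well by doubling time, pre-incubated 24 h at 37 °C, 5% CO2. Time-zero plates TCA-fixed at drug addition. Final concentrations 0.01, 0.1, 1, 10 and 100 µM (DMSO stock), 48 h exposure. TCA fixation, 0.4% SRB stain, absorbance 515 nm. GI50 from [(Ti−Tz)/(C−Tz)]×100 = 50.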

OVCAR-5 = test: Cytotoxicity against human OVCAR5 cells after 48 hrs by SRB assay; settings: OVCAR-5, 48 h; summary of the method: as §2
U-251 = test: Cytotoxicity against human U251 cells after 48 hrs by SRB assay; settings: U-251, 48 h; summary of the method: as §3
SF-295 = test: Cytotoxicity against human SF295 cells after 48 hrs by SRB assay; settings: SF-295, 48 h; summary of the method: as §2
[1] = Cytotoxicity against human EKVX cells after 48 hrs by SRB assay; summary of the method: as §1
RXF 393 = test: Cytotoxicity against human RXF393 cells after 48 hrs by SRB assay; settings: RXF 393, 48 h; summary of the method: as §2
SF-268 = test: Cytotoxicity against human SF268 cells after 48 hrs by SRB assay; settings: SF-268, 48 h; summary of the method: as §2
SW-620 = test: Cytotoxicity against human SW620 cells after 48 hrs by SRB assay; settings: SW-620, 48 h; summary of the method: as §3
HOP-62 = test: Cytotoxicity against human HOP62 cells after 48 hrs by SRB assay; settings: HOP-62, 48 h; summary of the method: as §1
MDA-MB-231 = test: Cytotoxicity against human MDA-MB-231/ATCC cells after 48 hrs by SRB assay; settings: MDA-MB-231, 48 h; summary of the method: as §1
OVCAR-8 = test: Cytotoxicity against human OVCAR8 cells after 48 hrs by SRB assay; settings: OVCAR-8, 48 h; summary of the method: as §2
NCI-H322M = test: Cytotoxicity against human NCI-H322M cells after 48 hrs by SRB assay; summary of the method: as §2
SF-539 = test: Cytotoxicity against human SF539 cells after 48 hrs by SRB assay; settings: SF-539, 48 h; summary of the method: as §2
ACHN = test: Cytotoxicity against human ACHN cells after 48 hrs by SRB assay; summary of the method: as §1
DU-145 = test: Cytotoxicity against human DU145 cells after 48 hrs by SRB assay; settings: DU-145, 48 h; summary of the method: as §1
A498 = test: Cytotoxicity against human A498 cells after 48 hrs by SRB assay; settings: A498, 48 h; summary of the method: as §1
M14 = test: Cytotoxicity against human M14 cells after 48 hrs by SRB assay; settings: M14, 48 h; summary of the method: as §1
OVCAR-4 = test: Cytotoxicity against human OVCAR4 cells after 48 hrs by SRB assay; settings: OVCAR-4, 48 h; summary of the method: as §2
HL-60(TB) = test: Cytotoxicity against human HL-60(TB) cells after 48 hrs by SRB assay; settings: HL-60, 48 h
Summary of the method: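 NCI 60-panel five-dose screen. Cells were grown in RPMI 1640 with 5% FBS and 2 mM L-glutamine and preincubated 24 h before dosing. Compound from DMSO stock was given at five 10-fold concentrations for 48 h at 37 °C, 5% CO2. Suspension cells were fixed with TCA (final 16%), SRB-stained, and read at 515 nm. GI50, TGI and LC50 came from time-zero, control and treated absorbances.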

SNB-19 = test: Cytotoxicity against human SNB19 cells after 48 hrs by SRB assay; settings: SNB-19, 48 h; summary of the method: as §2
SK-MEL-5 = test: Cytotoxicity against human SK-MEL-5 cells after 48 hrs by SRB assay; settings: SK-MEL-5, 48 h; summary of the method: as §2
HCC 2998 = test: Cytotoxicity against human HCC2998 cells after 48 hrs by SRB assay; settings: HCC 2998, 48 h; summary of the method: as §1
[2] = read-out: LC50 (the source's name)

In the case of `NC(=O)Nc1ccc2ncnc(Nc3ccc(Cl)cc3)c2c1`, the GI50 (CAKI-1) is reported as 1.33 µM, the TGI (CAKI-1) is reported as 21.5 µM and the CC50 (CAKI-1; [2]) is reported as > 100 µM. For the same compound, the GI50 (SK-OV-3) was 3.52 µM, the TGI (SK-OV-3) was 20.5 µM and the CC50 (SK-OV-3; [2]) was > 100 µM. The GI50 (Malme-3M) was 22 µM, the TGI (Malme-3M) was 60.7 µM and the CC50 (Malme-3M; [2]) was > 100 µM. For the same compound, the GI50 (T47D) was 6.47 µM, the TGI (T47D) was 72.3 µM and the CC50 (T47D; [2]) was > 100 µM. For the same compound, the GI50 (OVCAR-5) was 15.2 µM, the TGI (OVCAR-5) was 90.3 µM and the CC50 (OVCAR-5; [2]) was > 100 µM. For the same compound, the GI50 (U-251) was 23.9 µM, the TGI (U-251) was > 100 µM and the CC50 (U-251; [2]) was > 100 µM. For the same compound, the GI50 (SF-295) was 14.8 µM, the TGI (SF-295) was 45.5 µM and the CC50 (SF-295; [2]) was > 100 µM. For the same compound, the GI50 [1] was 0.37 µM, the TGI [1] was 4.46 µM and the CC50 [1, 2] was > 100 µM. The GI50 (RXF 393) was 15.1 µM, the TGI (RXF 393) was 75.9 µM and the CC50 (RXF 393; [2]) was > 100 µM. The GI50 (SF-268) was 17.1 µM, the TGI (SF-268) was > 100 µM and the CC50 (SF-268; [2]) was > 100 µM. For the same compound, the GI50 (SW-620) was 39.7 µM, the TGI (SW-620) was > 100 µM and the CC50 (SW-620; [2]) was > 100 µM. The GI50 (HOP-62) was 21.1 µM, the TGI (HOP-62) was 84.4 µM and the CC50 (HOP-62; [2]) was > 100 µM. For the same compound, the GI50 (MDA-MB-231) was 8.92 µM, the TGI (MDA-MB-231) was 37.7 µM and the CC50 (MDA-MB-231; [2]) was > 100 µM. The GI50 (OVCAR-8) was 21.7 µM, the TGI (OVCAR-8) was > 100 µM and the CC50 (OVCAR-8; [2]) was > 100 µM. For the same compound, the GI50 (NCI-H322M) was 0.36 µM, the TGI (NCI-H322M) was 6.64 µM and the CC50 (NCI-H322M; [2]) was > 100 µM. The GI50 (SF-539) was 25.5 µM, the TGI (SF-539) was > 100 µM and the CC50 (SF-539; [2]) was > 100 µM. For the same compound, the GI50 (ACHN) was 1.47 µM, the TGI (ACHN) was 35.8 µM and the CC50 (ACHN; [2]) was > 100 µM. For the same compound, the GI50 (DU-145) was 2.72 µM, the TGI (DU-145) was > 100 µM and the CC50 (DU-145; [2]) was > 100 µM. It also gave a GI50 (A498) of 0.45 µM, a TGI (A498) of 13 µM and a CC50 (A498; [2]) of 64.8 µM. The GI50 (M14) was 25 µM, the TGI (M14) was 76 µM and the CC50 (M14; [2]) was > 100 µM. The GI50 (OVCAR-4) was 9.14 µM, the TGI (OVCAR-4) was > 100 µM and the CC50 (OVCAR-4; [2]) was > 100 µM. For the same compound, the GI50 (HL-60(TB)) was 24.4 µM, the TGI (HL-60(TB)) was 69.8 µM and the CC50 (HL-60(TB); [2]) was > 100 µM. The GI50 (SNB-19) was 9.02 µM, the TGI (SNB-19) was > 100 µM and the CC50 (SNB-19; [2]) was > 100 µM. The GI50 (SK-MEL-5) was 13.5 µM, the TGI (SK-MEL-5) was 30.7 µM and the CC50 (SK-MEL-5; [2]) was 70.1 µM. The GI50 (HCC 2998) was 37.6 µM, the TGI (HCC 2998) was > 100 µM and the CC50 (HCC 2998; [2]) was > 100 µM.
